Data taken from ChEMBL document CHEMBL1152541, “Staurosporine tethered peptide ligands that target cAMP-dependent protein kinase (PKA): optimization and selectivity profiling” (Bioorg Med Chem, 2009).
Blank lines part the entries; values can stand above or below the compound they belong to. *1 amine or outer side, *2 acyl side, *3 side chain or, on linkers, in order; H or OH if unused. Where a SMILES comes first, the peptide text is derived from it. Bridges are numbered along the chain shown (N, C = ends). [ ]: non-standard residue; d: D form. The star is where a group is joined. Staurosporine = CO[C@@H]1[C@H](N(C)*)C[C@H]2O[C@]1(C)n1c3ccccc3c3c4c(c5c6ccccc6n2c5c31)C(=O)NC4; Suc = O=C(CCC(=O)[*:2])[*:1]; Dap = NC[C@H](N)C(=O)O; βAla = NCCC(=O)O

Assays:
[1] = molecular target: T1, Tyrosine-protein kinase JAK3 (Homo sapiens) (UniProt P52333); test: Binding affinity to human JAK3 kinase domain 2 at 500 nM by cell-based competition binding assay relative to control in presence of DTT
T1 sequence (whole entry): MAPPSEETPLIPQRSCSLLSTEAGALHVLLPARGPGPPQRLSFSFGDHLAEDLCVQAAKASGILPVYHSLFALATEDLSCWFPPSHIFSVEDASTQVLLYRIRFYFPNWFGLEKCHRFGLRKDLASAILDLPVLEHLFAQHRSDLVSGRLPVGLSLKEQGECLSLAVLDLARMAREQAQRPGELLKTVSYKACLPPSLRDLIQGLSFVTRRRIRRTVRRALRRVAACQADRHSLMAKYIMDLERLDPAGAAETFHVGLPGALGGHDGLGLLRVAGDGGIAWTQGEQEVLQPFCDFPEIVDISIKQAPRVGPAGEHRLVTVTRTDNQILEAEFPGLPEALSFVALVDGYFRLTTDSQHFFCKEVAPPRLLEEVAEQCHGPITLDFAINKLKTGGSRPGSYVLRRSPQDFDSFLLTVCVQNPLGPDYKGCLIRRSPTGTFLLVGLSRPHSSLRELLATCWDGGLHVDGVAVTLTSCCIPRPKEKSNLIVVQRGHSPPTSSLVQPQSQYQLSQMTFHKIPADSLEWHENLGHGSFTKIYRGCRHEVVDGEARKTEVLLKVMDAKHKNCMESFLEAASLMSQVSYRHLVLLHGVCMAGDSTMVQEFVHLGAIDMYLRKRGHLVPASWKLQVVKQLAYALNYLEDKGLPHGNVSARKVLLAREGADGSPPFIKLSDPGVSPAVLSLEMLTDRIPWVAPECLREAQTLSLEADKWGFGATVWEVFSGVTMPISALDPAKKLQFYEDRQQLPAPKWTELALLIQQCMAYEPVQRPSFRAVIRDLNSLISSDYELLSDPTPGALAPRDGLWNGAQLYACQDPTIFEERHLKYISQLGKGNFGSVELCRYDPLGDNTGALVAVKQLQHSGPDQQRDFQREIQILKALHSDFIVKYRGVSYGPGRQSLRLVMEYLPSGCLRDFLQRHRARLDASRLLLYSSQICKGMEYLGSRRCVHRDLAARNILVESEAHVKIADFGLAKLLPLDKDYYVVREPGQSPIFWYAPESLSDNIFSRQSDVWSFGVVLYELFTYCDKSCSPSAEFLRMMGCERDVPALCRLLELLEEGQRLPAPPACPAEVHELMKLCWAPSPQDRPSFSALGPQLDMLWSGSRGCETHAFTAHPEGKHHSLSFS
Procedure, shortened: (§1)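 Competition binding screen (Ambit) across a panel of 90 kinases, scoring test ligand displacement of each kinase's binding relative to control. The screen ran under reducing conditions with 7.5 mM DTT.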

[2] = molecular target: Hepatocyte growth factor receptor (Homo sapiens) (UniProt P08581); test: Binding affinity to human MET at 500 nM by cell-based competition binding assay relative to control in presence of DTT
[3] = molecular target: cAMP-dependent protein kinase catalytic subunit alpha (Homo sapiens) (UniProt P17612); test: Binding affinity to human PKACalpha at 500 nM by cell-based competition binding assay relative to control in presence of DTT
[4] = molecular target: Angiopoietin-1 receptor (Homo sapiens) (UniProt Q02763); test: Binding affinity to human TIE2 at 200 nM by cell-based competition binding assay relative to control in presence of DTT
[5] = molecular target: Cyclin-dependent kinase 7 (Homo sapiens) (UniProt P50613); test: Binding affinity to human CDK7 at 200 nM by cell-based competition binding assay relative to control in presence of DTT
Procedure, shortened: (§2)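 Kinase binding profiling ran on a commercial (Ambit) competitive binding screen against a panel of 90 kinases. The screen used reducing conditions with 7.5 mM DTT. To withstand the DTT, the bivalent ligand was tested as its amide isostere, with the disulfide replaced. A staurosporine derivative carrying a 3 β-alanine linker was run as the reference compound.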

[6] = molecular target: Glycogen synthase kinase-3 beta (Homo sapiens) (UniProt P49841); test: Binding affinity to human GSK3-beta at 200 nM by cell-based competition binding assay relative to control in presence of DTT
Procedure, shortened: (§3)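 Commercial (Ambit) competitive kinase-binding panel of 90 kinases measured the binding profile. Run under reducing conditions of 7.5 mM DTT. Binding is expressed relative to control.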

[7] = molecular target: Insulin receptor (Homo sapiens) (UniProt P06213); test: Binding affinity to human INSR at 200 nM by cell-based competition binding assay relative to control in presence of DTT; procedure, shortened: as §1
[8] = molecular target: MAP kinase-activated protein kinase 2 (Homo sapiens) (UniProt P49137); test: Binding affinity to human MAPKAPK2 at 200 nM by cell-based competition binding assay relative to control in presence of DTT; procedure, shortened: as §1
[9] = tested on: Epidermal growth factor receptor (Homo sapiens), P00533 [L858R]; test: Binding affinity to human EGFR L858R mutant at 200 nM by cell-based competition binding assay relative to control in presence of DTT; procedure, shortened: as §3
[10] = tested on: Serine/threonine-protein kinase B-raf (Homo sapiens), P15056 [V600E]; test: Binding affinity to human BRAF V600E mutant at 200 nM by cell-based competition binding assay relative to control in presence of DTT; procedure, shortened: as §2
[11] = molecular target: Serine/threonine-protein kinase pim-1 (Homo sapiens) (UniProt P11309); test: Binding affinity to human PIM1 at 200 nM by cell-based competition binding assay relative to control in presence of DTT
[12] = molecular target: Proto-oncogene tyrosine-protein kinase receptor Ret (Homo sapiens) (UniProt P07949); test: Binding affinity to human RET at 200 nM by cell-based competition binding assay relative to control in presence of DTT
[13] = molecular target: Cyclin-dependent kinase 3 (Homo sapiens) (UniProt Q00526); test: Binding affinity to human CDK3 at 50 nM by cell-based competition binding assay relative to control in presence of DTT; procedure, shortened: as §2
[14] = molecular target: Cyclin-dependent kinase 16 (Homo sapiens) (UniProt Q00536); test: Binding affinity to human PCTK1 at 50 nM by cell-based competition binding assay relative to control in presence of DTT
[15] = molecular target: Serine/threonine-protein kinase B-raf (Homo sapiens) (UniProt P15056); test: Binding affinity to human BRAF at 50 nM by cell-based competition binding assay relative to control in presence of DTT; procedure, shortened: as §2

Activity [1]: 3.6%
Activity [2]: 46%
Activity [3]: 52%
SMILES: CO[C@@H]1[C@H](N(C)C(=O)CCC(=O)NCCC(=O)NCCC(=O)NCCC(N)=O)C[C@H]2O[C@]1(C)n1c3ccccc3c3c4c(c5c6ccccc6n2c5c31)C(=O)NC4

Activity [4]: 65%
Activity [5]: 74%
Activity [6]: 100%
Activity [7]: 100%
Activity [8]: 100%
Activity [9]: 86%
Activity [10]: 100%
Activity [11]: 53%
Activity [12]: 40%
SMILES: CO[C@@H]1[C@H](N(C)C(=O)CCC(=O)NCCC(=O)NCCC(=O)NCCC(=O)NCCC(=O)NCCC(=O)NCCC(=O)NCCC(=O)N[C@H]2CSSC[C@@H](C(=O)NCC(N)=O)NC(=O)CNC(=O)[C@H](Cc3ccccc3)NC(=O)[C@H](C(C)C)NC(=O)[C@H](CCCNC(=N)N)NC(=O)[C@H](Cc3ccccc3)NC(=O)[C@H](C(C)C)NC2=O)C[C@H]2O[C@]1(C)n1c3ccccc3c3c4c(c5c6ccccc6n2c5c31)C(=O)NC4 ({Staurosporine-Suc-βAla-βAla-βAla-βAla-βAla-βAla-βAla}-CVFRVFGCG-NH2; disulfide 1-8)

Activity [13]: 100%
Activity [14]: 98%
Activity [15]: 96%
SMILES: CO[C@@H]1[C@H](N(C)C(=O)CCC(=O)NCCC(=O)NCCC(=O)NCCC(=O)NCCC(=O)NCCC(=O)NCCC(=O)NCCC(=O)N[C@H]2CNC(=O)C[C@@H](C(N)=O)NC(=O)CNC(=O)[C@H](Cc3ccccc3)NC(=O)[C@H](C(C)C)NC(=O)[C@H](CCCNC(=N)N)NC(=O)[C@H](Cc3ccccc3)NC(=O)[C@H](C(C)C)NC2=O)C[C@H]2O[C@]1(C)n1c3ccccc3c3c4c(c5c6ccccc6n2c5c31)C(=O)NC4 ({Staurosporine-Suc-βAla-βAla-βAla-βAla-βAla-βAla-βAla}-[Dap]VFRVFGD-NH2; lactam 1-8)
